Drawing on ChEMBL document CHEMBL1150290, “Novel anti-inflammatory agents based on pyridazinone scaffold; design, synthesis and in vivo activity” (Bioorg Med Chem, 2008), this text covers ED50 and Activity for 11 molecules.

As a reminder, the ED50 is the dose that gives a 50% effect, or the effect in half of the subjects.

In series [1] the test system is Rattus norvegicus. Description: Antiinflammatory activity against carrageenan-induced paw edema in sc dosed Albino rat assessed as inhibition of paw edema volume measured 4 hrs after carrageenan challenge. It is filed as functional. In a few lines: (§1)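 Rats randomized into groups of six. Edema induced by subplantar injection of 50 µL 2% carrageenan in 0.9% saline. Compounds in DMSO given sc at 5, 10, 15, 20 and 25 µmol/kg, 1 h before carrageenan; controls got DMSO. Paw volume read by water plethysmometer immediately and 4 h after carrageenan. Protection = (Vc − Vd)/Vc × 100. ED50 taken from dose-response curves at 4 h. Means ± SEM.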
A general note: In the carrageenan paw model, swelling and tenderness develop within hours.

Series [2] relates to Rattus norvegicus. Description: Toxicity in Albino rat assessed as gastric-ulcerogenic effect at 30 uM/kg, po twice daily for 3 days. It is filed as organism-based. The conditions noted are these: in vivo, 72 h, 30 µM/kg per day. An outline of the steps:
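Male albino rats (100–120 g), six per group, fasted 12 h with water ad libitum. Compounds given orally in two equal doses at 0 and 12 h for three successive days, 30 µM/kg per day; controls received 1% gum acacia orally. Rats killed with diethyl ether 6 h after the last dose and stomachs removed. Lesion severity scored on an arbitrary scale as ulcer index; % ulceration = ulcer-bearing animals/total × 100.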

In series [3] the test system is Rattus norvegicus. As to the kind of experiment: Antiinflammatory activity in sc dosed Albino rat assessed as protection against carrageenan-induced paw edema measured 4 hrs after carrageenan challenge. It is filed as functional. An outline of the steps:
as §1

The subject of series [4] is Rattus norvegicus. Description: Antiinflammatory activity in sc dosed Albino rat assessed as protection against carrageenan-induced paw edema measured 4 hrs after carrageenan challenge relative to indomethacin. It is filed as functional.

SMILES strings stand for the structures.

`COc1ccc2c(c1)c(CC(=O)O)c(C)n2C(=O)c1ccc(Cl)cc1` [INDOMETHACIN]: the ED50 with Rattus norvegicus [1] amounted to 9.7 µmol/kg. Besides, the Activity in the series on Rattus norvegicus [2] was 100%; in the series with Rattus norvegicus [3], 74.4%.

Consider `O=C1CCC(CCc2ccc(-c3ccccc3)cc2)=NN1`, for which the ED50 with Rattus norvegicus [1] amounted to 18.7 µmol/kg. Also, the Activity in the series on Rattus norvegicus [2] was 10%; in the series with Rattus norvegicus [3], 58.16%; in the series on Rattus norvegicus [4], 78.17.

With `CN1N=C(/C=C/c2ccc(-c3ccccc3)cc2)CCC1=O`, in the series with Rattus norvegicus [1], the ED50 came to 32.4 µmol/kg. Further, the Activity in the series on Rattus norvegicus [2] turned out to be 20%.

For `O=C1CCC(/C=C/c2ccc3c(c2)OCCO3)=NN1`, in the series on Rattus norvegicus [1], the ED50 is 27 µmol/kg. Moreover, the Activity in the series on Rattus norvegicus [2] is reported as 0%.

For `Cc1ccc(-c2cc(C(F)(F)F)nn2-c2ccc(S(N)(=O)=O)cc2)cc1` [CELECOXIB], in the series on Rattus norvegicus [1], the ED50 was 16.7 µmol/kg. The results for the Activity in the series with Rattus norvegicus [2], in the series on Rattus norvegicus [3] and in the series on Rattus norvegicus [4] were 0%, 77.5% and 104.23, respectively.

For the molecule `O=C1CCC(/C=C/c2ccc(-c3ccccc3)cc2)=NN1`, the ED50 in the series on Rattus norvegicus [1] was 24.6 µmol/kg. Further, the Activity in the series with Rattus norvegicus [2] is given as 10%.

Turning to `O=C1CCC(CCc2ccc3c(c2)OCCO3)=NN1`, in the series on Rattus norvegicus [1], the ED50 turned out to be 17 µmol/kg. In addition, the figures for the Activity in the series on Rattus norvegicus [2], with Rattus norvegicus [3] and in the series on Rattus norvegicus [4] were 0%, 61.22% and 82.28, respectively.

Consider `CN1N=C(/C=C/c2ccc3c(c2)OCO3)CCC1=O`, for which, in the series on Rattus norvegicus [1], the ED50 was determined as 34.3 µmol/kg. Besides, the Activity with Rattus norvegicus [2] was found to be 10%.

As to `CN1N=C(CCc2ccc(-c3ccccc3)cc2)CCC1=O`, the ED50 in the series with Rattus norvegicus [1] was 22.3 µmol/kg. In the series on Rattus norvegicus [2], the Activity was 0%.

As to `O=C1CCC(/C=C/c2ccc(-c3ccccc3)cc2)=NN1c1ccccc1`, the ED50 with Rattus norvegicus [1] was 38.6 µmol/kg. For the same molecule, the Activity with Rattus norvegicus [2] was determined as 10%.

In the case of `O=C1CCC(/C=C/c2ccc(Oc3ccccc3)cc2)=NN1`, the ED50 with Rattus norvegicus [1] is 28.8 µmol/kg. Also, the Activity with Rattus norvegicus [2] amounted to 0%.
